Cneo AK release: causes C. neoformans cell lysis. lysis activity, % at 15 µM. adenylate kinase release luminescence, 4 h; normalised: neutral wells 0, clomiphene wells 100. actives 0.2% (n = 360,000). AID 651654;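 active means mean lysis activity across replicates of at least 80%, whatever share of replicates individually reach that level; inactive means mean lysis activity below 80%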
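Material: C. neoformans cells | Amount: Yeast cell density of 5 × 10^6 cells/mL | Medium: Fresh YPD growth medium | Dosing: Single dose | Times: Static 4 h at 37 °C with compound, 1 h detection | Detection: AK luminescence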
DENV2 CPE rescue: DENV2-induced cell death inhibition; DENV2-infected cells, cytopathic effect rescue, plate reader; CPE inhibition, % at 9.99 µM; actives 1.7% (n = 350,000); AID 651640; in the data active means CPE inhibition above about 20%, passing the limit was not always enough; inconclusive means no clear call, values can overlap the other calls; tested in BHK-21 cells;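 further: 0% = median of neutral control wells and 100% = median of positive control wells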
PfHsp90 yeast 2: growth inhibition of yeast expressing Plasmodium Hsp90. inhibition, % at 9.4 µM. actives 0.32% (n = 310,000). S. cerevisiae expressing PfHsp90, BacTiter-Glo ATP, 48 h; yeast lacking PDR1 and PDR3 efflux regulators. AID 504621;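 active means every replicate shows inhibition above about 80%, whatever the replicate mean, limit read from the data; inconclusive means mean inhibition reaches the set limit but some replicate falls short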;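 further: 0% = DMSO neutral controls and 100% = 20 µM radicicol positive controls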
rRNA inh HTS: selective bacterial rRNA inhibition in E. coli. actives 1.6% (n = 350,000). GFP signal change (wild-type ribosome), % (concentration not given with the values). E. coli WT GFP vs humanized-ribosome RFP mutants, fluorescence, 24 h; hits give low values; DMSO median 0, no signal -100;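 active means significant combined selectivity score with lowered wild-type GFP, culture density cut under 30%, mutant RFP and density less affected; inactive means any of these conditions unmet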
S100A4 MyoIIA: inhibitors of human S100A4 binding to myosin IIA peptide. P26447. S100A4/TAMRA-MyoIIA peptide fluorescence polarization. inhibition, % at 10.7 µM. actives 0.14% (n = 360,000). AID 652163;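 active means mean inhibition of at least 70% across replicates, with every replicate also reaching that level; inconclusive means mean inhibition reaches 70% but some replicates fall short; inactive means mean inhibition below 70%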
Target sequence (P26447 whole entry, looked up): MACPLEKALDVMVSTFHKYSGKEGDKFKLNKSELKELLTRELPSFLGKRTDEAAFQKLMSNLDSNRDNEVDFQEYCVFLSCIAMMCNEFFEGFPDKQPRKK
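Test system: S100A4 monomer protein; Medium: HEPES pH 7.2 with CaCl2, KCl, NaCl, DTT, Triton; Probe or stimulus: TAMRA-labelled myosin IIA heavy-chain peptide probe, 5 nM; Doses: one dose per compound; Times: polarization read 5 min after assay mix addition, stable 5–60 min; Benchmarks: neutral control DMSO, positive control TFP.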
AF4-AF9 inh: MLL-AF4/AF9 protein interaction inhibition; actives 0.47% (n = 350,000); inhibition, % at 10 µM; P42568; AlphaScreen, biotin-AF4 peptide binding to FLAG-AF9; AID 651704;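 active means every replicate reaching a set inhibition limit, whatever the replicate mean, cut at about 25% in these data; inconclusive means mean inhibition reaches that limit but some replicates miss it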;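 further: 0% = plate neutral control median and 100% = total signal loss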
Target sequence (P42568 whole entry, looked up): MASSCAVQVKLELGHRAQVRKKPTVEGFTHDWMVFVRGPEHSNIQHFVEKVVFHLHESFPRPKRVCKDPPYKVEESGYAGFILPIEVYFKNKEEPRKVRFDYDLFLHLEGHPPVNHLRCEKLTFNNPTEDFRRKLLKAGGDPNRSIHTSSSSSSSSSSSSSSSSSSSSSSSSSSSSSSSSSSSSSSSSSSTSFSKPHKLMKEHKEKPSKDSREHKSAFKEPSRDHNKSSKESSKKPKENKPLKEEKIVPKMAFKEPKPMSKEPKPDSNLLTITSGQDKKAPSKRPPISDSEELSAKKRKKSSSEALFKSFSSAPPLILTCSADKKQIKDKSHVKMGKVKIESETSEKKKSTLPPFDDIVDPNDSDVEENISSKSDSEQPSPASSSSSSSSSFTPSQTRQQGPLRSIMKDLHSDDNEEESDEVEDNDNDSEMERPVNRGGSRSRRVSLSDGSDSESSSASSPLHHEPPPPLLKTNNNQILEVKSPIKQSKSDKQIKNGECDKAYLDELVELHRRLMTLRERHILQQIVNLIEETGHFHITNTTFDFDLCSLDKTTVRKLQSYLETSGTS
Alpha interfer: AlphaScreen signal interference counter-screen hit | AC50, µM (doses to about 12 µM), inactives show at the highest dose activity change, negative = inhibition | shares compounds with AF4-AF9 inh | signal luminescence | actives 45% (n = 530); cut-off not given, nearly all actives have AC50 up to about 14 µM
The depositor's hits bear a star; ? = inconclusive; nt = not tested or not shown; + = active, no number; ! = not active in a repeat. The list is not random: actives were taken first. Their share in the collection is about 3.2%.

SMILES	Cneo AK release	DENV2 CPE rescue	PfHsp90 yeast 2	rRNA inh HTS	S100A4 MyoIIA	AF4-AF9 inh	Alpha interfer
CC[n+]1c(/C=C/c2ccc(N(C)C)cc2)ccc2ccccc21	nt	3	35	-71	-23	50*	5.8µM*
C[C@@H]1CCCCO[C@@H](CN(C)S(=O)(=O)c2ccc(Cl)cc2)[C@@H](C)CN([C@@H](C)CO)C(=O)c2cc(NC(=O)CCCN(C)C)ccc2O1	0	-16	nt	-1	-3	6	nt
Oc1cccc(C(Nc2nccs2)c2ccc3cccnc3c2O)c1 (stereo not drawn)	nt	-8	14	-17	0	49*	3.3µM*
COc1cc2c(cc1OC)CN(Cc1ccccc1)CC2	3	-2	-2	17	26	-5	nt
CCNC(=S)N/N=C/c1cn(Cc2ccc(F)cc2)c2ccccc12	nt	2	9	nt	-4	6	nt
CN(CCc1ccccc1)C(=O)c1ccc(NC(=O)Cc2ccc(NC(=O)C3CCN(C(=O)C4CCCCC4)CC3)cc2)cc1	0	10	-7	-9	16	27*	2%
C[C@H]1CN([C@@H](C)CO)C(=O)c2cc(-c3cccc(C#N)c3)cnc2O[C@@H]1CN(C)Cc1ccncc1	1	-6	nt	2	2	-2	nt
C[C@H]1CN([C@@H](C)CO)C(=O)Cc2cc(NS(=O)(=O)c3ccc(Cl)cc3)ccc2O[C@H]1CN(C)C(=O)Nc1ccc2c(c1)OCO2	nt	nt	nt	6	nt	nt	nt
O=[N+]([O-])c1cc(/C=N/Nc2nc3ccccc3[nH]2)c(O)cc1O	nt	5	nt	-62	3	41*	1.6µM*
CCC1CCCCN1C(=S)NN=C(C)c1ccccn1 (stereo not drawn)	nt	-6	nt	nt	-5	37*	7.4µM*
COc1ccc(C#Cc2ccc3c(c2)[C@H]2[C@H](CCN2C(=O)c2ccncc2)[C@@H](CO)N3)cc1	nt	-2	nt	3	-5	34*	13µM*
CN(C)c1ccnc2c[cH-]cc12.[Fe].c1ccc(-[c-]2[c-](-c3ccccc3)[c-](-c3ccccc3)[c-](-c3ccccc3)[c-]2-c2ccccc2)cc1 (stereo not drawn)	2	-8	-9	34	0	29*!	-13%
Cc1ccc(NS(=O)(=O)c2ccc(C(=O)NCCCN3CCCC3=O)cc2)cc1C	0	0	32	4	-11	-5	nt
CCC(=O)N1[C@H](CO)[C@H](c2ccccc2)C12CN(Cc1nccs1)C2	nt	-14	nt	-1	-11	0	nt
C[C@H]1CCCCO[C@@H](CN(C)S(=O)(=O)c2cccs2)[C@@H](C)CN([C@@H](C)CO)C(=O)c2cc(NC(=O)Nc3ccc4c(c3)OCO4)ccc2O1	-1	-2	nt	-1	5	1	nt
CN(C)c1ccc(Nc2nc(N)c3ccccc3n2)cc1	-4	3	60	16	0	60*	12µM*
c1ccc2c(c1)nc(Nc1ccc(N3CCCCC3)cc1)c1nncn12	nt	-1	-26	6	-6	36*	-16%
CCN1/C(=C/C(C)=C/c2sc3ccccc3[n+]2CC)Sc2ccccc21	-9	-4	72	-36	+	66*	6.3µM*
COc1ccccc1-c1ccc2n(c1=O)C[C@H]1[C@H](CO)[C@@H](C(=O)N(C)C)N(C(=O)c3cccnc3)[C@@H]21	6	-12	nt	4	22	-4	nt
O=C1C(Oc2ccccc2)C(c2cccs2)N1Cc1ccc2c(c1)OCO2 (stereo not drawn)	7	nt	14	nt	nt	nt	nt
COCC(C)n1c(C)cc(C(=O)COC(=O)CCc2nc3ccccc3c(=O)[nH]2)c1C (stereo not drawn)	2	2	nt	-17	-4	4	nt
Cc1ccc(OC(=O)CCC(=O)Oc2ccc(C)cc2C)c(C)c1	0	-7	-16	-6	1	-7	nt
O=C(NC1CCCCC1)C(c1cccs1)N(CCCN1CCOCC1)C(=O)c1ccc(-c2ccccc2)[nH]1 (stereo not drawn)	nt	0	-17	-34	-8	31*	-17%
COc1cc(OC)c2c(-c3ccccc3)cc(=O)oc2c1C(CCN1CCCC1)c1ccc2c(c1)OCO2 (stereo not drawn)	0	-1	-8	8	-2	29*	-27%
CC(C)(c1ccccc1)c1ccc(OCC(O)CNC2CCN(Cc3ccccc3)CC2)cc1 (stereo not drawn)	21	-8	-24	-56	10	31*	-29%
SMILES	Cneo AK release	DENV2 CPE rescue	PfHsp90 yeast 2	rRNA inh HTS	S100A4 MyoIIA	AF4-AF9 inh	Alpha interfer
CNC[C@H]1Oc2ccc(NS(=O)(=O)c3cn(C)cn3)cc2CC(=O)N([C@@H](C)CO)C[C@H]1C	22	0	nt	1	4	-5	nt
NC(N)=NCCCS(=O)(=O)Nc1ccc(Nc2c3ccccc3nc3cc([N+](=O)[O-])ccc23)cc1	nt	19	2	nt	-5	78*	5.6µM*
COc1ccc(NS(=O)(=O)c2ccc(C)c(C(=O)N3CCN(Cc4cc(OC)ccc4OC)CC3)c2)cc1	0	-4	5	-1	-2	35*	-16%
COc1cc(C2CC(=O)Oc3c(C(CCN4CCOCC4)c4ccc(N(C)C)cc4)c(OC)cc(OC)c32)cc(OC)c1OC (stereo not drawn)	7	1	-29	2	-1	40*	11µM*
O=C1[C@H](Oc2ccccc2)[C@@H](c2ccncc2)N1c1ccncc1	-2	-6	-17	20	-6	0	nt
COc1ccc(CNC(=O)C[C@@H]2CC[C@@H](NC(=O)c3ccc4c(c3)OCO4)[C@H](CO)O2)cc1	1	-2	nt	1	-6	0	nt
O=[N+]([O-])c1cc(CN2CCCC2)ccc1Sc1ccc(Cl)cc1	nt	-7	-20	-28	-4	34*	-32%
CCOC(=O)c1c(C)[nH]c(C)c1C(=O)COC(=O)C1CCCN1S(=O)(=O)c1ccccc1F (stereo not drawn)	-1	nt	-3	nt	-5	nt	nt
C[C@H](CO)N1C[C@H](C)[C@H](CN(C)Cc2ccc(Cl)c(Cl)c2)Oc2ccc(NC(=O)Cn3cnnn3)cc2CC1=O	1	-6	nt	-2	5	3	nt
CC(C)(C)OC(=O)C[C@@H]1C/C=C\C[C@H](CC(=O)N[C@H](CO)Cc2ccccc2)C(=O)N[C@H](Cc2ccccc2)COC1=O	2	-4	-5	1	-1	3	nt
COC(=O)[C@@H]1[C@@H](CO)[C@@H]2Cn3c(ccc(-c4ccc(F)cc4)c3=O)[C@@H]2N1C(=O)C1CCC1	1	-3	nt	2	1	-2	nt
C[C@H]1CN([C@@H](C)CO)C(=O)c2cc(-c3ccc(F)cc3)cnc2O[C@H]1CN(C)Cc1cncnc1	-2	13	nt	4	-3	-7	nt
